Series [1] in a line: Drug degradation in human MG63 cells at 1 uM after 24 hrs by HPLC analysis. The series is classed as ADME, cell-based, MG-63. The following applies: read-out: Drug degradation. Put shortly:
(§1)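 MG63 cells cultured with compound (1 µM) in medium containing 10% FBS. Uptake sampled at 5 and 10 min, stability after 24 h of culture. Compound levels in cells and medium determined by HPLC.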

Series [2] in a line: Drug uptake in human MG63 cells at 1 uM after 10 mins by HPLC analysis. The series is classed as ADME, cell-based. The following applies: mg-63, 10 min. The method in brief:
as §1

A short description of series [3]: Drug uptake in human MG63 cells at 1 uM after 5 mins by HPLC analysis. The series is classed as ADME, cell-based. As to conditions: mg-63, 5 min. The method in brief:
as §1

The nature of series [4]: Stability in human MG63 cells assessed as parent compound remaining at 1 uM after 24 hrs by HPLC analysis. The series is classed as ADME, cell-based, MG-63. The following applies: read-out: Stability. Put shortly: as §1
In series [5] the target is T1, Vitamin D3 receptor (Homo sapiens, UniProt P11473).
T1 sequence (P11473 whole entry): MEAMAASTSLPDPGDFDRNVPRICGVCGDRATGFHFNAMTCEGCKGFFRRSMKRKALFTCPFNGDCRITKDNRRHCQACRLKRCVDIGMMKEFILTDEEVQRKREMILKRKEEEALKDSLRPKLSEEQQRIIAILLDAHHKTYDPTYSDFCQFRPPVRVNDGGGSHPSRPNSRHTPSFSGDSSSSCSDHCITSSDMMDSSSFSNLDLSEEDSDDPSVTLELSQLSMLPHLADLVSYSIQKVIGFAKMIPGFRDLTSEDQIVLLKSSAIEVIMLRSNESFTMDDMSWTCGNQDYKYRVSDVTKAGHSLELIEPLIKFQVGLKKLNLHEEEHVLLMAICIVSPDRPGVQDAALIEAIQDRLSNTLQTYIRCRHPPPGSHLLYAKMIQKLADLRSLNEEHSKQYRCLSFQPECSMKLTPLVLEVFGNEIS
Briefly: Transrepression of VP16-tagged VDR (unknown origin) expressed in HEK293 cells harboring pCMX-GAL4-NCoR and MH100(UAS) X 4tk-LUC reporter plasmid assessed as increase in NCoR recruitment by […] reporter gene based mammalian two-hybrid assay. The series is classed as cell-based. On the technique in general: Reporter assays use an easily measured gene product as a stand-in for the process of interest.

Series [6] concerns the target T2, Vitamin D3 receptor (Homo sapiens) (UniProt P11473).
T2 sequence (whole entry): T1 sequence (P11473 whole entry)
Briefly: Displacement of [26,27-Methyl-3H]-1,25(OH)2D3 from recombinant human GST-tagged VDR LBD (140 to 427 residues) expressed in Escherichia coli BL21 preincubated for 30 mins followed by radioligand addition measured after 20 hrs relative to 1,25(OH)2D3. The method in brief: (§2)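 GST-VDR fusion protein incubated with [3H]1,25(OH)2D3 plus unlabeled competitor over a range of concentrations. Values are means ± standard deviations of triplicate assays.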

For series [7], the target named is T1, Vitamin D3 receptor. Briefly: Transactivation of VP16-tagged VDR (unknown origin) expressed in HEK293 cells harboring pCMX-GAL4-SRC-1 and MH100(UAS) X 4tk-LUC reporter plasmid assessed as increase in SRC-1 recruitment by […] reporter gene based mammalian two-hybrid assay. It counts as cell-based.
For series [8], the target named is T2, Vitamin D3 receptor (Homo sapiens). Put plainly: Agonist activity at VDR in human U937 cells assessed as increase in CYP24A1 gene expression at 100 nM after 24 hrs by RT-PCR method relative to 1,25(OH)2D3. It counts as cell-based. Put shortly: (§3)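 Cells treated with ligand at 100 nM for 24 h. mRNA of the target gene measured by reverse transcription and quantitative real-time PCR. Expression given as percentage of that induced by an equal concentration of 1,25(OH)2D3. Significance tested versus vehicle control.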

Series [9] shares this target. Put plainly: Agonist activity at VDR in human MG63 cells assessed as increase in CYP24A1 gene expression at 100 nM after 24 hrs by RT-PCR method relative to 1,25(OH)2D3. It counts as cell-based. Put shortly:
as §3

For series [10], the target named is T1, Vitamin D3 receptor. Briefly: Displacement of [26,27-Methyl-3H]-1,25(OH)2D3 from recombinant human GST-tagged VDR LBD (140 to 427 residues) expressed in Escherichia coli BL21 preincubated for 30 mins followed by radioligand addition measured after 20 hrs. The method in brief: as §2
The target in series [11] is T2, Vitamin D3 receptor (Homo sapiens). Briefly: Agonist activity at VDR in human SW480 cells assessed as increase in E-cadherin gene expression at 100 nM after 24 hrs by RT-PCR method relative to 1,25(OH)2D3. The series is classed as cell-based. The method in brief:
as §3

The target is the same in series [12]. Put plainly: Agonist activity at VDR in human HaCaT cells assessed as increase in CAMP gene expression at 100 nM after 24 hrs by RT-PCR method relative to 1,25(OH)2D3. It counts as cell-based. Put shortly:
as §3

The target is the same in series [13]. Put plainly: Agonist activity at VDR in human HaCaT cells assessed as increase in CYP24A1 gene expression at 100 nM after 24 hrs by RT-PCR method relative to 1,25(OH)2D3. It counts as cell-based. Put shortly:
as §3

The target is the same in series [14]. Briefly: Agonist activity at VDR in human SW480 cells assessed as increase in CYP24A1 gene expression at 100 nM after 24 hrs by RT-PCR method relative to 1,25(OH)2D3. The series is classed as cell-based. Put shortly: as §3
Series [15] has the same target. Put plainly: Transactivation of VDR (unknown origin) expressed in HEK293 cells harboring TK-Spp X 3-LUC reporter plasmid after 24 hrs by luciferase reporter gene assay relative to control. The series is classed as cell-based. Put shortly: (§4)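 HEK293 cells transfected with pCMX-VDR and TKSpp × 3-LUC reporter. Cells treated with vehicle or ligand at 10-14 M to 10^-8 M for 24 h, then harvested. Luciferase activity assayed alongside β-galactosidase activity.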

For series [16] the target is unchanged. Briefly: Agonist activity at VDR in HEK293 cells assessed as increase in CYP24A1 gene expression at 100 nM after 24 hrs by RT-PCR method relative to 1,25(OH)2D3. The series is classed as cell-based. Put shortly:
as §3

Series [17] shares this target. Put plainly: Agonist activity at VDR in human U937 cells assessed as increase in CAMP gene expression at 100 nM after 24 hrs by RT-PCR method relative to 1,25(OH)2D3. The series is classed as cell-based. The method in brief:
as §3

The target of series [18] is T1, Vitamin D3 receptor. Briefly: Transactivation of VP16-tagged VDR (unknown origin) expressed in HEK293 cells harboring pCMX-GAL4-RXRalpha and MH100(UAS) X 4tk-LUC reporter plasmid assessed as increase in interaction with RXRalpha by […] reporter gene based mammalian two-hybrid assay. It counts as cell-based.
In series [19] the target is T2, Vitamin D3 receptor (Homo sapiens). Put plainly: Agonist activity at VDR in human SW480 cells assessed as increase in TRPV6 gene expression at 100 nM after 24 hrs by RT-PCR method relative to 1,25(OH)2D3. The series is classed as cell-based. Put shortly: as §3
The target is the same in series [20]. Briefly: Agonist activity at VDR in human MG63 cells assessed as increase in OCN gene expression at 100 nM after 24 hrs by RT-PCR method relative to 1,25(OH)2D3. The series is classed as cell-based. Put shortly: as §3
The target in series [21] is T1, Vitamin D3 receptor. Briefly: Transactivation of VDR (unknown origin) expressed in HEK293 cells harboring TK-Spp X 3-LUC reporter plasmid after 24 hrs by luciferase reporter gene assay. The series is classed as cell-based. Put shortly:
as §4

The target of series [22] is T2, Vitamin D3 receptor (Homo sapiens). Briefly: Transactivation of VDR (unknown origin) expressed in HEK293 cells harboring TK-Spp X 3-LUC reporter plasmid after 24 hrs by luciferase reporter gene assay relative to 1,25(OH)2D3. It counts as cell-based. The method in brief: as §4

The source made the active and inactive calls. The calls are words filed in the database; no cut-off is given here.

On to `C=C1/C(=C\C=C2/CCC[C@]3(C)[C@@H]([C@H](C)CCCC(C)(C)O)CC[C@@H]23)C[C@@H](O)C[C@@H]1O` [CALCITRIOL], for which the metabolised at 24 h, 1 µM in series [1] stood at 30%. The Drug uptake in [2] stood at 2.3%; in series [3] it was 3.4%. For the same compound, the remaining at 24 h, 1 µM in series [4] was determined as 70%.

For orientation: IC50 means the concentration that gives 50% inhibition. Broadly, the inhibition is the relative decrease from the control value, in per cent. A word on the EC50: it is the concentration giving half of the maximal effect. Broadly, the Emax is the maximal effect, on the per cent scale that the assay sets. `C=C1/C(=C\C=C2/CCC[C@]3(C)[C@@H]([C@H](C)CC#C[C@@H](O)C45CC6CC(CC(C6)C4)C5)CC[C@@H]23)C[C@@H](O)C[C@@H]1O`: the results for the IC50 at Vitamin D3 receptor [5] and at Vitamin D3 receptor [10] were 0.09 nM and 0.24 nM, respectively. Moreover, the inhibition in series [6] was 50%. Further, the EC50 at Vitamin D3 receptor [7] is greater than 1.2 nM; at Vitamin D3 receptor [18] it was greater than 0.14 nM; at Vitamin D3 receptor [21], 0.03 nM. Further, the Activity in [8] stood at 54%; in series [9], 44%; in [11] it was 12%; in [12] it was 24%; in series [13], 7%; in [14] it was 8%. For the same compound, the Activity in series [15] came out at 90%; in series [16] it was 160%; in [17] it was 96%; in series [19], 22%; in series [20], 64%. Moreover, the values for the Drug uptake in series [2] and in [3] were 6% and 3.1%, respectively. In addition, the remaining at 24 h, 1 µM in series [4] was determined as 49%. In series [22], this compound came in with an Emax of 87%.

Regarding `C=C1[C@H](O)CC(=C/C=C2\CCC[C@]3(C)[C@@H]([C@H](C)CC#C[C@@H](O)C45CC6CC(CC(C6)C4)C5)CC[C@@H]23)C[C@H]1O`, the Activity was 85% in series [8]; 58% in [9]; 30% in series [13]; 50% in series [14]; 170% in series [15]; 100% in [16]. In addition, the Drug uptake in series [2] is listed as 9.7%; in series [3], 6.1%. Moreover, the remaining at 24 h, 1 µM in series [4] turned out to be 43%. In series [22], this compound yielded an Emax of 81%.

Regarding `C=C1/C(=C\C=C2/CCC[C@]3(C)[C@@H]([C@H](C)CC#C[C@H](O)C45CC6CC(CC(C6)C4)C5)CC[C@@H]23)C[C@@H](O)C[C@@H]1O`, the IC50 at Vitamin D3 receptor [5] worked out at 1.75 nM; on Vitamin D3 receptor [10] it was 3.13 nM. Further, the inhibition in series [6] turned out to be 4%. The figures for the EC50 on Vitamin D3 receptor [7], at Vitamin D3 receptor [18] and at Vitamin D3 receptor [21] were greater than 3.2 nM, greater than 1.2 nM and greater than 5.69 nM, respectively. Also, the outcome in series [8], in series [9], in series [13], in series [14], in [16] and in [17] was Active. For the same compound, the result in series [20] was Active. Moreover, the Drug uptake in series [2] is given as 9.5%; in series [3], 6.9%. In [4], the remaining at 24 h, 1 µM was found to be 90%.

The values are drawn from ChEMBL document CHEMBL4130637, “25 S-Adamantyl-23-yne-26,27-dinor-1α,25-dihydroxyvitamin D3: Synthesis, Tissue Selective Biological Activities, and X-ray Crystal Structural Analysis of Its Vitamin D Receptor Complex” (J Med Chem, 2018).
